This experiment can be described thus: HIF pathway activation under zinc exposure, dose response, mechanism study for HIF pathway activator project, U2OS HRE-luc cells, zinc medium, dry powder (AID 504324). The conditions noted are these: U2OS HRE-luciferase reporter, zinc medium, luminescence; at 38 µM (top of the series). A digest of the protocol:
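assay system = human osteosarcoma U2OS cells stably expressing 3×HRE-driven luciferase reporter | medium = phenol red-free DMEM with FBS and 50 µM zinc | compound = 8-point, 3-fold compound series | schedule = cells plated 24 h before dosing, compound exposure 24 h, 37 °C | measured by = luciferase luminescence, Steady-Glo reagent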

SMILES strings stand for the structures. Values joined by “and” are separate entries in the source; they are usually repeats but may differ in a detail not shown here. Equal entries are not always repeated. Active and inactive are the calls of the source.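 The calls were made as follows: active = compounds lowering the signal whose fitted half-maximal concentration is at most ten times their top tested dose; inconclusive = flat curve with a 30 to 70% drop, or poor fit; inactive = rising signal, flat curve, or potency beyond limit.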

For `Cc1ccccc1CNc1nc(-c2ccccn2)nnc1-c1ccccc1`, the activity change, negative = decrease is 5380% (inactive).

On to `Cc1ccc(CNC(=O)c2cc(-c3ccccc3)on2)cc1`, for which the activity change, negative = decrease is 10.4% (inactive).

As for `O=C(NCCCO)c1cc(-c2ccccc2)on1`, the activity change, negative = decrease is 811% (inactive).

In the case of `CN1CCN(C(=O)c2cc(-c3ccccc3)on2)CC1`, the activity change, negative = decrease is 13.1% (inactive).

Turning to `c1ccc(-c2ccc(CNc3nc(-c4ccccn4)nnc3-c3ccccc3)cc2)cc1`, the activity change, negative = decrease is 3920% (inactive).

On to `O=C(c1cc(-c2ccccc2)on1)N1CCC(N2CCCC2)CC1`, for which the activity change, negative = decrease is 6.15% (inactive).

As to `Cc1cccc(Nc2nc(-c3ccccn3)nnc2-c2ccccc2)n1`, the activity change, negative = decrease is 4620% (inactive).

In the case of `c1ccc(-c2nnc(-c3ccccn3)nc2N2CCN(c3ccncc3)CC2)cc1`, the activity change, negative = decrease is 4830% (inactive).

As for `O=C(c1cc(-c2ccccc2)on1)N1CCC(N2CCOCC2)CC1`, the activity change, negative = decrease was -1.04% (inactive).

As to `c1ccc(CCNc2nc(-c3ccccn3)nnc2-c2ccccc2)cc1`, the activity change, negative = decrease is 4750% (inactive).

For `c1ccc(-c2nnc(-c3ccccn3)nc2NCC2CCCCC2)cc1`, the activity change, negative = decrease is 8340% (inactive).

On to `COc1ccccc1N1CCN(Cc2ccc(O)c3ncccc23)CC1`, for which the activity change, negative = decrease is 52.8% (inactive).

With `CN(C)c1nc(-c2ccccn2)nnc1-c1ccccc1`, the activity change, negative = decrease was 3380% (inactive).

`Cn1c(NC(=O)c2cc(-c3ccccc3)on2)nc2ccccc21`: the activity change, negative = decrease is -2.21% (inactive).

Turning to `Cn1c(-c2ccccc2)cnc1Nc1nc(-c2ccccn2)nnc1-c1ccccc1`, the activity change, negative = decrease is 210% (inactive).

As to `C[C@@H](Nc1nc(-c2ccccn2)nnc1-c1ccccc1)C1CCCCC1`, the activity change, negative = decrease is 4780% (inactive).

Take `O=C(NCc1ccccc1)c1cc(-c2ccccc2)on1`: the activity change, negative = decrease is 64% (inactive).

As to `c1ccc(-c2nnc(-c3ccccn3)nc2NCC2CC2)cc1`, the activity change, negative = decrease is 5580% (inactive).

`Oc1ccc(CN2CCc3ccccc3C2)c2cccnc12`: the activity change, negative = decrease is -77.2% (inactive) and 47.2% (inactive).

Take `c1ccc(-c2nnc(-c3ccccn3)nc2NCc2ccccn2)cc1`: the activity change, negative = decrease was 3330% (inactive).

Turning to `c1ccc(-c2cccc(CNc3nc(-c4ccccn4)nnc3-c3ccccc3)c2)cc1`, the activity change, negative = decrease is 4810% (inactive).

Regarding `CC(C)(C)CCNC(=O)c1cc(-c2ccccc2)on1`, the activity change, negative = decrease was 651% (inactive).

Consider `CC(C)(C)CCNc1nc(-c2ccccn2)nnc1-c1ccccc1`, for which the activity change, negative = decrease was 7490% (inactive) and 6820% (inactive).

Consider `Cc1ccc(NC(=O)c2cc(-c3ccccc3)on2)cn1`, for which the activity change, negative = decrease is 21.6% (inactive).

As to `O=C(c1cc(-c2ccccc2)on1)N1CCc2cccnc21`, the activity change, negative = decrease was 44% (inactive).

As for `C[C@@H](Nc1nc(-c2ccccn2)nnc1-c1ccccc1)c1ccccc1`, the activity change, negative = decrease is 4300% (inactive).

As to `CN(C)CCNC(=O)c1cc(-c2ccccc2)on1`, the activity change, negative = decrease is 31.3% (inactive).

Consider `COc1ccc(CNc2nc(-c3ccccn3)nnc2-c2ccccc2)cc1`, for which the activity change, negative = decrease is 5130% (inactive).

With `Clc1cccc(CNc2nc(-c3ccccn3)nnc2-c2ccccc2)c1`, the activity change, negative = decrease was 4600% (inactive).

For `C[C@H](Nc1nc(-c2ccccn2)nnc1-c1ccccc1)C1CCCCC1`, the activity change, negative = decrease was 5570% (inactive).

For `O=C(Nc1cn2ccccc2n1)c1cc(-c2ccccc2)on1`, the activity change, negative = decrease was 41.5% (inactive).

Turning to `O=C(NCCCCO)c1cc(-c2ccccc2)on1`, the activity change, negative = decrease was 1710% (inactive).

Regarding `O=C(Nc1nc(-c2ccccc2)cs1)c1cc(-c2ccccc2)on1`, the activity change, negative = decrease was -11.2% (inactive).

Consider `Oc1ccc(CN2CCC3CCCCC3C2)c2cccnc12` (stereo not given), for which the activity change, negative = decrease is 916% (inactive).

`CC(Nc1nc(-c2ccccn2)nnc1-c1ccccc1)c1ccccc1` (stereo not given): the activity change, negative = decrease is 4380% (inactive).

As to `c1ccc(-c2cnc(Nc3nc(-c4ccccn4)nnc3-c3ccccc3)s2)cc1`, the activity change, negative = decrease is 44.9% (inactive).

Turning to `c1ccc(-c2nnc(-c3ccccn3)nc2NCCc2ccccn2)cc1`, the activity change, negative = decrease is 4700% (inactive).

On to `c1ccc(-c2nnc(-c3ccccn3)nc2N2CCC(C3CCCCC3)C2)cc1` (stereo not given), for which the activity change, negative = decrease was 4900% (inactive).

As to `Cc1cccc(NC(=O)c2cc(-c3ccccc3)on2)n1`, the activity change, negative = decrease is 39.8% (inactive).

With `O=C(Nc1nc2ccccc2s1)c1cc(-c2ccccc2)on1`, the activity change, negative = decrease is 12.6% (inactive).

`CN1CCN(c2nc(-c3ccccn3)nnc2-c2ccccc2)CC1`: the activity change, negative = decrease was 1500% (inactive).

With `O=C(NCC1CCCCC1)c1cc(-c2ccccc2)on1`, the activity change, negative = decrease was 158% (inactive).

As for `CC(C)(C)c1ccc(CNc2nc(-c3ccccn3)nnc2-c2ccccc2)cc1`, the activity change, negative = decrease is 3790% (inactive).

For the molecule `O=C(Nc1cnc2ccccc2c1)c1cc(-c2ccccc2)on1`, the activity change, negative = decrease is 17.3% (inactive).

Consider `Oc1ccc(CNC2Cc3ccccc3C2)c2cccnc12`, for which the activity change, negative = decrease was 314% (inactive).

Regarding `O=C(NC1CCc2ccccc2C1)c1cc(-c2ccccc2)on1` (stereo not given), the activity change, negative = decrease is -9.29% (inactive).

With `O=C(Nc1ccc2ccccc2n1)c1cc(-c2ccccc2)on1`, the activity change, negative = decrease was 22.8% (inactive).

As to `Cc1cccc(CNC(=O)c2cc(-c3ccccc3)on2)c1`, the activity change, negative = decrease is -6.77% (inactive).

With `O=C(NCC1CC1)c1cc(-c2ccccc2)on1`, the activity change, negative = decrease is 798% (inactive).

`O=C(NCCN1CCOCC1)c1cc(-c2ccccc2)on1`: the activity change, negative = decrease was 1440% (inactive).

Consider `OCCCNc1nc(-c2ccccn2)nnc1-c1ccccc1`, for which the activity change, negative = decrease is 3730% (inactive).

As for `Oc1ccc(CN2CCC(Cc3ccccc3)CC2)c2cccnc12`, the activity change, negative = decrease is 27.6% (inactive).

In the case of `c1ccc(-c2nnc(-c3ccccn3)nc2NCCCN2CCOCC2)cc1`, the activity change, negative = decrease is 5050% (inactive).

As to `O=C(c1cc(-c2ccccc2)on1)N1CCN(c2ccncc2)CC1`, the activity change, negative = decrease was -13.1% (inactive).

Consider `O=C(Nc1nnc(-c2ccccc2)s1)c1cc(-c2ccccc2)on1`, for which the activity change, negative = decrease was 6.48% (inactive).

Consider `CC1CN(Cc2ccc(O)c3ncccc23)CC(C)O1` (stereo not given), for which the activity change, negative = decrease is 4.72% (inactive).

In the case of `c1ccc(-c2nnc(-c3ccccn3)nc2N2CCC(c3ccccc3)C2)cc1` (stereo not given), the activity change, negative = decrease is 5380% (inactive).

Consider `O=C(NCCCN1CCOCC1)c1cc(-c2ccccc2)on1`, for which the activity change, negative = decrease was 1480% (inactive).

Take `Cc1ccc(Nc2nc(-c3ccccn3)nnc2-c2ccccc2)cn1`: the activity change, negative = decrease is 2240% (inactive).

With `c1ccc(-c2nnc(-c3ccccn3)nc2N2CCC(N3CCOCC3)CC2)cc1`, the activity change, negative = decrease was 4120% (inactive).

The record behind these values is PubChem BioAssay AID504324 (Broad Institute, 2011).
